Assay results as given in ChEMBL document CHEMBL4808183, “Betulonic Acid Derivatives Interfering with Human Coronavirus 229E Replication via the nsp15 Endoribonuclease” (J Med Chem, 2021).
Calls of active or inactive are those of the source. No cut-off for these calls is given here.

Tests used:
[1] = (§1) Antiviral activity against Human coronavirus 229E infected in human embryonic lung fibroblast cells assessed as reduction in virus-induced cytopathic effect incubated for 5 days by MTS cell viability assay; assay type: functional, cell-based; conditions: 120 h
Summary of the method: (§2)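 Confluent HEL cell cultures given serial compound dilutions together with HCoV-229E at MOI 100 and held 5 days at 35 °C. Virus-induced CPE was scored by microscopy. MTS reagent was then added and absorbance at 490 nm read 24 h later. EC50 was taken from the MTS or microscopic read-out and CC50 from MTS. SI = CC50/EC50, both by MTS. Mean ± SEM of three independent experiments.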

[2] = Antiviral activity against Human coronavirus 229E infected in human embryonic lung fibroblast cells assessed as reduction in virus-induced cytopathic effect incubated for 5 days by microscopy; assay type: functional, cell-based; conditions: 120 h; summary of the method: as §2
[3] = Cytotoxicity against mock-infected human embryonic lung fibroblast cells incubated for 5 days by MTS assay; assay type: cell-based; conditions: time 5 day; summary of the method: as §2
[4] = as §1, with “Selectivity index, ratio of CC50 for cytotoxicity against mock-infected human embryonic lung fibroblast cells incubated for 5 days by MTS assay to EC50 for antiviral” for “Antiviral”; assay type: toxicity, cell-based; conditions: time 5 day, read-out: Ratio CC50/EC50; summary of the method: as §2
SARS-CoV-2 = assay: Antiviral activity against SARS-CoV-2 infected in eGFP expressing Vero E6 cells assessed as reduction in virus-induced cytopathic effect cells pretreated for 24 hrs measure after 4 days post infection by MTS cell viability assay; assay type: functional, organism-based; conditions: Severe acute respiratory syndrome coronavirus 2
[5] = target: Replicase polyprotein 1ab (Human coronavirus 229E) (UniProt P0C6X1); assay: Inhibition of nsp15 in Human coronavirus 229E infected in human embryonic lung fibroblast cells assessed as reduction in viral RNA synthesis at early stage of RNA synthesis at 15 uM treated 6 hrs post infection by RT-qPCR based time-of-addition assay; assay type: cell-based
Summary of the method: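 Confluent HEL cells infected with HCoV-229E (MOI 100). Compound at 15 μM was added at -0.5 to 8 h p.i. At 16 h p.i. cells were washed with ice-cold PBS and lysed on ice, then heated 10 min at 75 °C and DNase-treated. Viral RNA was measured by one-step RT-qPCR against the N gene, using a plasmid standard for absolute copies. Values are relative to the no-compound virus control, from two independent experiments.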

[6] = system: Human immunodeficiency virus; assay: Antiviral activity against HIV; assay type: functional, organism-based
[7] = system: Herpes simplex virus unknown type; assay: Antiviral activity against Herpes simplex virus; assay type: functional
Vaccinia virus = assay: Antiviral activity against Vaccinia virus; assay type: functional, organism-based; conditions: Orthopoxvirus vaccinia
Human adenovirus 2 = assay: Antiviral activity against Adenovirus; assay type: functional
[8] = system: Vesicular stomatitis virus; assay: Antiviral activity against Vesicular stomatitis virus; assay type: functional, organism-based
Coxsackievirus B4 = assay: Antiviral activity against Coxsackie B4 virus; assay type: functional, organism-based
[9] = system: Respiratory syncytial virus; assay: Antiviral activity against Respiratory syncytial virus; assay type: functional, organism-based
Human respirovirus 3 = assay: Antiviral activity against Parainfluenza-3 virus; assay type: functional, organism-based
Reovirus sp. = assay: Antiviral activity against Reovirus-1; assay type: functional, organism-based
Sindbis virus = assay: Antiviral activity against Sindbis virus; assay type: functional, organism-based
Punta Toro virus = assay: Antiviral activity against Punta Toro virus; assay type: functional, organism-based
Yellow fever virus = assay: Antiviral activity against Yellow fever virus; assay type: functional, organism-based
Influenza A virus = assay: Antiviral activity against Influenza virus; assay type: functional
Fibroblast [10] = assay: Inhibition of nsp15 K60R drug-resistant mutant in Human coronavirus 229E infected in human embryonic lung fibroblast cells assessed as reduction in virus yield; assay type: cell-based
Summary of the method: (§3)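 Virus yield assay in confluent HEL cells. Serial compound dilutions were added, and cells were infected at MOI 100 with wild-type, EndoU-deficient (H250A nsp15) or passage-selected (K60R or T66I nsp15) HCoV-229E. After 4 h at 35 °C, the inoculum was removed and compound re-added. Supernatant was lysed at 3 days p.i. and N-gene RNA copies measured by one-step RT-qPCR. Results are fold reduction versus the no-compound control, from three independent experiments.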

Fibroblast [11] = assay: Inhibition of nsp15 T66I drug-resistant mutant in Human coronavirus 229E infected in human embryonic lung fibroblast cells assessed as reduction in virus yield; assay type: cell-based; summary of the method: as §3
[12] = Antiviral activity against Human coronavirus 229E harboring reverse engineered EndoU-deficient H250A mutant infected in human embryonic lung fibroblast cells assessed as fold reduction in virus yield measured up to 40 uM; assay type: functional; conditions: dose microM <=40; summary of the method: as §3
[13] = target: Replicase polyprotein 1ab (Human coronavirus 229E) (UniProt P0C6X1); assay: Inhibition of nsp15 in wild type Human coronavirus 229E infected in human embryonic lung fibroblast cells assessed as reduction in virus yield; assay type: cell-based
Summary of the method: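 Confluent HEL cells (or semiconfluent 16HBE) with serial compound dilutions, infected with wild-type HCoV-229E at MOI 100. After 4 h at 35 °C the inoculum was removed and compound re-added. Supernatants were taken at 3 days p.i., lysed, and heated 10 min at 75 °C. Three independent experiments.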

Compound: C=C(C)[C@@H]1CC[C@]2(C(=O)O)CC[C@]3(C)[C@H](CC[C@@H]4[C@@]5(C)Cc6nnn([C@@H](C)c7ccccc7)c6C(C)(C)[C@@H]5CC[C@]43C)[C@@H]12
- EC50 [1]: 650 nM
- EC50 [2]: 600 nM
- CC50 at 120 h [3]: 49000 nM
- selectivity ratio at 120 h [4]: 76
- Activity (SARS-CoV-2): Active
- Activity [5]: Active
- Activity [6]: inactive
- Activity [7]: inactive
- Activity (Vaccinia virus): inactive
- Activity (Human adenovirus 2): inactive
- Activity [8]: inactive
- Activity (Coxsackievirus B4): inactive
- Activity [9]: inactive
- Activity (Human respirovirus 3): inactive
- Activity (Reovirus sp.): inactive
- Activity (Sindbis virus): inactive
- Activity (Punta Toro virus): inactive
- Activity (Yellow fever virus): inactive
- Activity (Influenza A virus): inactive
- EC99 (Fibroblast [10]): 2.9 µM
- Activity (Fibroblast [11]): inactive
- fold change (FC) [12]: 23
- fold change (FC) [13]: 1480
